Test results reported in article PMC7254805 (ACS Omega, 2020).
≈ marks a conversion by molar mass, not a printed value. Entries after “also recorded” stand apart in the source; their conditions may differ.

Key:
BALB/c mice [1] = assay: Acute oral toxicity in mice; assay type: in vivo; details: for maximum acute tolerance dose: BALB/c mice
[2] = system: Huh7 cells harboring HCV monocistronic replicon genotype 2a (Rep2a); assay: HCV replication assay in Rep2a cell line; assay type: cell-based, HCV genotype 2a; details: at 250 μM, compared with Telaprevir
[3] = Oral bioavailability in mice, plasma RP-HPLC; assay type: in vivo, BALB/c mice
BALB/c mice [4] = assay: Sub-acute; assay type: in vivo
Method in brief: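 Sub-acute oral toxicity per OECD 407 in BALB/c mice. Test compounds are given orally daily for 28 consecutive days at 1000 or 500 mg/kg b. wt/day, in water or PEG-400. Vehicle controls receive water or PEG-400 at 200 μL/day/mouse. Body weight, food and water intake, behaviour and toxicity signs are recorded. Liver sections (5 μm) are H&E-stained for light microscopy.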

HCV NS3/4A protease = HCV NS3/4A protease (Hepatitis C virus, UniProt P26662); assay: HCV NS3/4A protease fluorimetric activity assay; assay type: biochemical
HCV NS3/4A protease, sequence (P26662 1027-1208, other chains not shown): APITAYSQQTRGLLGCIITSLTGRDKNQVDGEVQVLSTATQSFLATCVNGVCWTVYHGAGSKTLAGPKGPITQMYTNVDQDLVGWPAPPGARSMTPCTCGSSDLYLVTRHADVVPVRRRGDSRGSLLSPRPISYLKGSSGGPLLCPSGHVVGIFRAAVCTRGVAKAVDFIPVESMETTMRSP
Method in brief: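 Purified single-chain NS3/4A (scNS3/4A, 0.1 μM) is pre-incubated with test compound, then purified EGFP-NS5A/B-CBD fusion substrate (0.5 μM) is added for 1 h at 37 °C. Cellulose slurry stops the reaction; after centrifugation, supernatant fluorescence is read at 484/538 nm. Compounds are screened at 50 μM, with dose response over 10–100 μM. Activity is relative to a no-compound reaction (100%); telaprevir is the positive control.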

trypsin = trypsin (Sus scrofa, UniProt P00761); assay: Cellular serine protease; assay type: biochemical; details: up to 250 μM
trypsin, sequence (P00761 9-231): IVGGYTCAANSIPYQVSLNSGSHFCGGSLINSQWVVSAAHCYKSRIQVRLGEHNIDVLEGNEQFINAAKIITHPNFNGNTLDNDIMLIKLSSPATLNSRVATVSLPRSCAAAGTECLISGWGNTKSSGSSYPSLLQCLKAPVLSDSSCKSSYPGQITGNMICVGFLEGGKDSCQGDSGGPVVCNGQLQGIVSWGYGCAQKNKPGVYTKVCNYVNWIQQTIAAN
Method in brief: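 Trypsin is pre-incubated with increasing test compound concentrations, then FITC-labelled casein substrate is added for 1 h at 37 °C. The reaction is stopped with trichloroacetic acid (6.1 N) and centrifuged. Supernatant fluorescence is read at excitation 485 nm and emission 538 nm. Activity is expressed relative to a no-compound reaction (100%); G. max trypsin inhibitor is the positive control.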

Huh7.5 cells = assay: Cell viability MTT assay; assay type: cell-based; details: up to 5 mM
Method in brief: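 Huh7.5 cells are seeded at 2 × 10^4 per well in DMEM with 10% serum and incubated overnight at 37 °C. After 12 h, cells are treated with a range of test compound concentrations, and viability is read by MTT. Untreated cells serve as control. Data are mean ± SD of three independent experiments; CC50 is taken from the dose response.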

Aqueous solubility = assay type: physicochemical; details: water
[5] = BALB/c, mouse, plasma, po, 500 mg/kg

**Q.** With COc1ccc(CC(CC(=O)O)C(=O)O)cc1OC (centres unmarked) [D8, 2-(3,4-Dimethoxybenzyl)succinic Acid] as the compound, how does the liver histology (BALB/c mice [1]; maximum acute tolerance dose 4000 mg/kg b. wt p.o, vs water control) read?
**A.** Its liver histology is “normal histoarchitecture”.

**Q.** What about the death of mice (BALB/c mice [1]; oral, 5000 mg/kg b. wt) of the same compound?
**A.** The death of mice was 40%.

**Q.** And the death of mice (BALB/c mice [1]; oral, 5250 mg/kg b. wt)?
**A.** Its death of mice is 100%.

**Q.** And the “maximum acute tolerance dose” value (BALB/c mice [1]; oral)?
**A.** The value was 4000 mg/kg b. wt.

**Q.** And the “tolerance dose relative to phyllanthin” value (BALB/c mice [1]; oral, D8 4000 vs phyllanthin 1500 mg/kg)?
**A.** Its value is about 2.5 times.

**Q.** What about the “reduction in HCV negative strand synthesis” value [2] of the same compound?
**A.** Its value is “matching that of the inhibition by Telapravir”.

**Q.** What about the “plasma concentration after 2 h” value ([3]; 500 mg/kg p.o) of the same compound?
**A.** The value was 595 μg mL^–1.

**Q.** What about the Cmax [3, 5] of the same compound?
**A.** The Cmax was about 595 µg/mL.

**Q.** What about the Tmax [3, 5] of the same compound?
**A.** The Tmax was 1 h.

**Q.** And the half-life [3, 5]?
**A.** Its half-life is 2 h.

**Q.** And the “changes in general behavior and body weights” value (BALB/c mice [4]; 1000 mg/kg b. wt/day oral, 28 consecutive days)?
**A.** The value was “did not exhibit any undesirable changes”.

**Q.** And the liver histology (BALB/c mice [4]; 1000 mg/kg b. wt/day oral, 28 days)?
**A.** Its liver histology is “normal histology”.

**Q.** What about the IC50 (HCV NS3/4A protease) of the same compound?
**A.** Its IC50 is under 10 µM.

**Q.** And the IC90 (HCV NS3/4A protease)?
**A.** The IC90 was 50 µM.

**Q.** What about the “inhibition of trypsin activity” value (trypsin) of the same compound?
**A.** The value was “did not show an inhibition; also recorded: does not occur even at 250 μM”.

**Q.** And the cellular toxicity (Huh7.5 cells)?
**A.** The cellular toxicity was “did not induce any toxicity; also recorded: no perceptible cellular toxicity”.

**Q.** With COC[C@@H](Cc1ccc(OC)c(OC)c1)[C@@H](COC)Cc1ccc(OC)c(OC)c1 [phyllanthin, reference compound] as the compound, how does the death of mice (BALB/c mice [1]; oral, 2000 mg/kg b. wt) read?
**A.** The death of mice was 100%.

**Q.** What about the “maximum acute tolerance dose” value (BALB/c mice [1]; oral) of the same compound?
**A.** The value was 1500 mg/kg b. wt.

**Q.** What about the solubility (Aqueous solubility) of the same compound?
**A.** Its solubility is 250 µg/mL (≈ 597 µM).

**Q.** And the “bioavailability (plasma, up to 24 h)” value ([3]; 500 mg/kg b. wt p.o)?
**A.** The value was “could not observe any bioavailability”.

**Q.** And the “absorbed concentration in plasma” value ([3]; 1500 mg/kg b. wt p.o)?
**A.** The value was “very low concentration”.

**Q.** And the “changes in general behavior and body weights” value (BALB/c mice [4]; 500 mg/kg b. wt/day oral in PEG-400, 28 consecutive days)?
**A.** Its value is “did not exhibit any undesirable changes”.

**Q.** What about the IC50 (HCV NS3/4A protease) of the same compound?
**A.** Its IC50 is about 50 µM.
